ChEMBL document CHEMBL3244396, “Synthesis and antileukemic activity of 5-substituted 2,3-dihydro-6,7-bis(hydroxymethyl)-1H-pyrrolizine diesters” (J Med Chem, 1977)
In brackets after ≈: the same amount, converted by molar mass.

Assays:
L1210 [1] = assay: Antileukemic activity against mouse L1210 cells allografted in female CDF1 mouse assessed as change in body weight at 200 mg/kg, ip administered daily for 9 days as Klucel suspension starting 24 hrs after tumor inoculation; assay type: functional; conditions: route intraperitoneal
In short: (§1)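 Ascitic fluid carrying L1210 cells was inoculated ip. Compound was given ip as a Klucel (hydroxypropylcellulose) suspension in nine daily doses, starting 24 h after inoculation. Body-weight difference (treated minus control) was recorded on day 5. Survival was scored as %T/C of mean survival time.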

L1210 [2] = assay: Antileukemic activity against mouse L1210 cells allografted in female CDF1 mouse assessed as host mean survival time at 100 mg/kg, ip administered daily for 9 days as Klucel suspension starting 24 hrs after tumor inoculation relative to control; assay type: functional; conditions: route intraperitoneal
In short: (§2)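 L1210 leukemia given as an ascitic fluid cell inoculum, ip, to mice of the strain and sex in each line. Test material was given ip for nine daily doses starting 24 h after inoculation, in a Klucel (hydroxypropylcellulose) suspension. Read-out is mean survival time as %T/C versus controls, with >125 taken as significant.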

L1210 [3] = assay: Antileukemic activity against mouse L1210 cells allografted in female CDF1 mouse assessed as change in body weight at 400 mg/kg, ip administered daily for 9 days as Klucel suspension starting 24 hrs after tumor inoculation; assay type: functional; conditions: route intraperitoneal; in short: as §1
[4] = Cytotoxicity against human 9KB cells treated as ethanol solution; assay type: functional; conditions: read-out: ED50 (the source's name)
In short: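 Compound applied as an ethanol solution; activity read out as ED50 under the general screening protocol.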

L1210 [5] = assay: Antileukemic activity against mouse L1210 cells allografted in male CDF1 mouse assessed as host mean survival time at 200 mg/kg, ip administered daily for 9 days as Klucel suspension starting 24 hrs after tumor inoculation relative to control; assay type: functional; conditions: route intraperitoneal; in short: as §2
L1210 [6] = assay: Antileukemic activity against mouse L1210 cells allografted in male CDF1 mouse assessed as change in body weight at 100 mg/kg, ip administered daily for 9 days as Klucel suspension starting 24 hrs after tumor inoculation; assay type: functional; conditions: route intraperitoneal; in short: as §1
Mus musculus [7] = assay: Toxicity in female CDF1 mouse allografted with mouse L1210 cells assessed as animal survival at 400 mg/kg, ip administered daily for 9 days as Klucel suspension starting 24 hrs after tumor inoculation measured on fifth day; assay type: organism-based; parameters: dose 400 mg/kg, route intraperitoneal; conditions: in vivo
In short: (§3)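 L1210 leukemia passaged as ascitic fluid and inoculated ip. Test agent given ip as a Klucel (hydroxypropylcellulose) suspension, nine daily doses starting 24 h after tumor inoculation. Acute toxicity read as toxicity-day survivors per group (out of 6), recorded on day 5. Animal weight difference T − C was also recorded. Follows NCI screening protocols.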

L1210 [8] = assay: Antileukemic activity against mouse L1210 cells allografted in female CDF1 mouse assessed as change in body weight at 100 mg/kg, ip administered daily for 9 days as Klucel suspension starting 24 hrs after tumor inoculation; assay type: functional; conditions: route intraperitoneal; in short: as §1
L1210 [9] = assay: Antileukemic activity against mouse L1210 cells allografted in male CDF1 mouse assessed as host mean survival time at 100 mg/kg, ip administered daily for 9 days as Klucel suspension starting 24 hrs after tumor inoculation relative to control; assay type: functional; conditions: route intraperitoneal; in short: as §2
Mus musculus [10] = assay: Toxicity in male CDF1 mouse allografted with mouse L1210 cells assessed as animal survival at 50 mg/kg, ip administered daily for 9 days as Klucel suspension starting 24 hrs after tumor inoculation measured on fifth day; assay type: organism-based; parameters: dose 50 mg/kg, route intraperitoneal; conditions: in vivo; in short: as §3
L1210 [11] = assay: Antileukemic activity against mouse L1210 cells allografted in female CDF1 mouse assessed as host mean survival time at 50 mg/kg, ip administered daily for 9 days as Klucel suspension starting 24 hrs after tumor inoculation relative to control; assay type: functional; conditions: route intraperitoneal; in short: as §2
Mus musculus [12] = assay: Toxicity in male CDF1 mouse allografted with mouse L1210 cells assessed as animal survival at 100 mg/kg, ip administered daily for 9 days as Klucel suspension starting 24 hrs after tumor inoculation measured on fifth day; assay type: organism-based; parameters: dose 100 mg/kg, route intraperitoneal; conditions: in vivo; in short: as §3
L1210 [13] = assay: Antileukemic activity against mouse L1210 cells allografted in male CDF1 mouse assessed as host mean survival time at 50 mg/kg, ip administered daily for 9 days as Klucel suspension starting 24 hrs after tumor inoculation relative to control; assay type: functional; conditions: route intraperitoneal; in short: as §2
L1210 [14] = assay: Antileukemic activity against mouse L1210 cells allografted in male CDF1 mouse assessed as change in body weight at 200 mg/kg, ip administered daily for 9 days as Klucel suspension starting 24 hrs after tumor inoculation; assay type: functional; conditions: route intraperitoneal; in short: as §1
Mus musculus [15] = assay: Toxicity in male CDF1 mouse allografted with mouse L1210 cells assessed as animal survival at 200 mg/kg, ip administered daily for 9 days as Klucel suspension starting 24 hrs after tumor inoculation measured on fifth day; assay type: organism-based; parameters: dose 200 mg/kg, route intraperitoneal; conditions: in vivo; in short: as §3
Mus musculus [16] = assay: Toxicity in female CDF1 mouse allografted with mouse L1210 cells assessed as animal survival at 50 mg/kg, ip administered daily for 9 days as Klucel suspension starting 24 hrs after tumor inoculation measured on fifth day; assay type: organism-based; parameters: dose 50 mg/kg, route intraperitoneal; conditions: in vivo; in short: as §3
L1210 [17] = assay: Antileukemic activity against mouse L1210 cells allografted in male CDF1 mouse assessed as change in body weight at 50 mg/kg, ip administered daily for 9 days as Klucel suspension starting 24 hrs after tumor inoculation; assay type: functional; conditions: route intraperitoneal; in short: as §1
L1210 [18] = assay: Antileukemic activity against mouse L1210 cells allografted in female CDF1 mouse assessed as change in body weight at 50 mg/kg, ip administered daily for 9 days as Klucel suspension starting 24 hrs after tumor inoculation; assay type: functional; conditions: route intraperitoneal; in short: as §1
L1210 [19] = assay: Antileukemic activity against mouse L1210 cells allografted in female CDF1 mouse assessed as host mean survival time at 200 mg/kg, ip administered daily for 9 days as Klucel suspension starting 24 hrs after tumor inoculation relative to control; assay type: functional; conditions: route intraperitoneal; in short: as §2

## COc1ccc(-c2c(COC(C)=O)c(COC(C)=O)c3n2CCC3)cc1
L1210 [1]
  Activity: -2.5 g
L1210 [2]
  T/C: 65%
L1210 [3]
  Activity: -0.1 g
[4]
  EC50: 2.5 µg/mL (≈ 6.99 µM)
L1210 [5]
  T/C: 130%
L1210 [6]
  Activity: -7.2 g
Mus musculus [7]
  Activity: Toxic
L1210 [8]
  Activity: -2.5 g
L1210 [9]
  T/C: 78%
Mus musculus [10]
  Activity: Non-toxic
L1210 [11]
  T/C: 77%
Mus musculus [12]
  Activity: Non-toxic
L1210 [13]
  T/C: 113%
L1210 [14]
  Activity: -5.2 g
Mus musculus [15]
  Activity: Non-toxic
Mus musculus [16]
  Activity: Non-toxic
L1210 [17]
  Activity: -2.9 g
L1210 [18]
  Activity: -1 g
L1210 [19]
  T/C: 65%
